# Assay results of several laboratories.
# Compare with care: the assays were run in different laboratories.
# Target: Serine/threonine-protein kinase PLK4 (PLK4, Homo sapiens, UniProt O00444)
# Sequence (O00444 1-970, as in one of the studies): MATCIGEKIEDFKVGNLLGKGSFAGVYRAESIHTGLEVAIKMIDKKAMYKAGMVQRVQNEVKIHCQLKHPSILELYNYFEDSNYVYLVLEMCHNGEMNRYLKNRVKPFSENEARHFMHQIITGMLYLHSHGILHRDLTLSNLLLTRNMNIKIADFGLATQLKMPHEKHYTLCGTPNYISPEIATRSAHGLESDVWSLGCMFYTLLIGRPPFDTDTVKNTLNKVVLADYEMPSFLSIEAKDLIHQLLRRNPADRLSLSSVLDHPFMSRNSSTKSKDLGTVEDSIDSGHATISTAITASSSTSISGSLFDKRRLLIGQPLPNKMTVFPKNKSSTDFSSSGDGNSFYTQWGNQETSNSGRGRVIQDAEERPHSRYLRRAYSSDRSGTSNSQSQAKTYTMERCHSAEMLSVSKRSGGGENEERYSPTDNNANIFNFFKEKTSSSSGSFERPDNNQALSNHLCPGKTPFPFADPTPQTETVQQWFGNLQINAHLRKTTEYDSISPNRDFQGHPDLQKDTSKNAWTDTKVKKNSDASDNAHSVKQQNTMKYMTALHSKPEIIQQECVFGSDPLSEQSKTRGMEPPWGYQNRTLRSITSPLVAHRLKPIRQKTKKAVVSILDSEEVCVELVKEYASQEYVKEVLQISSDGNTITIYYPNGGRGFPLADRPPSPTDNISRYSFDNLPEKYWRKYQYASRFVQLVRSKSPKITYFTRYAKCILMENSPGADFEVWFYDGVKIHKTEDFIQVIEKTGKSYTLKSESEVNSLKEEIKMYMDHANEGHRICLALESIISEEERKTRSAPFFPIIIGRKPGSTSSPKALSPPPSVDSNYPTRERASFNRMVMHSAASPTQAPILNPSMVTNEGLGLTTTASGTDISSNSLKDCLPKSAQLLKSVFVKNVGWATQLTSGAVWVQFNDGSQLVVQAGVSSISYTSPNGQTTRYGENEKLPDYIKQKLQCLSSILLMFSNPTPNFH
Compound,test,setting,endpoint,value
C=CC(=O)N1CCC([C@@H]2CCNc3c(C(N)=O)c(-c4ccc(Oc5ccccc5)cc4)nn32)CC1,"enzyme activity, inhibitor",1 µM,inhibition,1%
C[C@H]1CC[C@H](n2c3cnccc3c3cnc(Nc4ccc5c(n4)CCN(C(=O)CO)C5)nc32)CC1,"binding, competition with immobilised ligand",1 µM,remaining binding,18%
C=CC(=O)N1CCC[C@@H](n2nc(-c3ccc(Oc4ccccc4)cc3)c3c(N)ncnc32)C1,"enzyme activity, inhibitor",1 µM,inhibition,5%
C1=C/COCc2cc(ccc2OCCN2CCCC2)Nc2nccc(n2)-c2cccc(c2)COC/1,binding,0.1 µM,remaining binding,42%
C#Cc1cc(-c2cc(Nc3nc(N[C@@H](C)c4ccc(F)cn4)ncc3Cl)n[nH]2)ccc1C=O,"enzyme activity, inhibitor",0.2 µM,inhibition,80.7%
COc1ccc2oc(-c3ccc4nc(N)oc4c3)c/c(=N\c3ccccc3NC(=O)CCN)c2c1,binding,1 µM,remaining binding,98%
N#Cc1ccc(NC(=O)Nc2ccccc2)cc1,"cell-free assay, competition with immobilised ligand",25 µM,remaining binding,61%
CCCCC(=O)Nc1ccc(-c2ccc3ncn(CCC)c(=O)c3c2)cn1,"binding, competition with immobilised ligand",0.5 µM,remaining binding,100%
Cc1ccc(NC(=O)c2ccnc(C(F)(F)F)c2)cc1-c1cc(OCCO)nc(N2CCOCC2)c1,"binding, competition with immobilised ligand",1 µM,remaining binding,75%
